Measured values taken from ChEMBL document CHEMBL3045950, “Design, synthesis, and analysis of the quantitative structure-activity relationships of 4-phenyl-acyl-substituted 3-(2,5-dimethylphenyl)-4-hydroxy-1-azaspiro[4.5]dec-3-ene-2,8-dione derivatives” (2012).

What was measured:
Format in all cases: functional
Aphis fabae [1] = experiment: Insecticidal activity against Aphis fabae (black bean aphid) apterous third-instar nymphae in tender soybean shoots assessed as inhibition activity at 100 mg/L after 72 hr
Summary of the method: (§1)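 Test solutions were made in N,N-dimethylformamide and diluted to working concentration with distilled water containing TW-80 (0.1 mL L⁻¹). Aphids were dipped following a slightly modified FAO dip test. Assessment was made 72 h after treatment. Each treatment was run three times, and control groups were given water only. Deviation of values was 5%.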

Tetranychus cinnabarinus [2] = experiment: Larvicidal activity against Tetranychus cinnabarinus (carmine spider mite) fifty third-instar mite larvae assessed as inhibition activity at 100 mg/L after 72 hr
Summary of the method: (§2)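 Test solutions were made in N,N-dimethylformamide and diluted with distilled water containing TW-80 (0.1 mL L⁻¹). Fifty third-instar larvae were dipped in the dilution for 5 s, and excess liquid was removed. Larvae were then held in an air-conditioned room, and mortality was scored at 72 h. Tests were run in triplicate, and controls were treated with water only.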

Aphis fabae [3] = experiment: Insecticidal activity against Aphis fabae (black bean aphid) apterous third-instar nymphae in tender soybean shoots assessed as inhibition activity at 10 mg/L after 72 hr; summary of the method: as §1
Tetranychus cinnabarinus [4] = experiment: Larvicidal activity against Tetranychus cinnabarinus ( carmine spider mite ) fifty third-instar mite larvae assessed as inhibition activity at 10 mg/L after 72 hr; summary of the method: as §2

Row | Compound | inhibition at 100 µg/mL (Aphis fabae [1]) | inhibition at 100 µg/mL (Tetranychus cinnabarinus [2]) | inhibition at 10 µg/mL (Aphis fabae [3]) | inhibition at 10 µg/mL (Tetranychus cinnabarinus [4])
1 | CCOC(=O)OC1=C(c2cc(C)ccc2C)C(=O)NC12CCC(=O)CC2 | 93.5% | 62.3% | 45.9% | 30.4%
2 | Cc1ccc(C)c(C2=C(OC(=O)Cc3ccccc3Cl)C3(CCC(=O)CC3)NC2=O)c1 | 96.5% | 53.5% | 59.2% | 28.3%
3 | Cc1ccc(C)c(C2=C(OC(=O)c3ccccc3)C3(CCC(=O)CC3)NC2=O)c1 | 91.8% | 49.8% | 29.3% | 18.2%
4 | Cc1ccc(C)c(C2=C(OC(=O)c3ccccc3C)C3(CCC(=O)CC3)NC2=O)c1 | 25.5% | 59.4% | 6.27% | 17.3%
5 | Cc1ccc(C)c(C2=C(OC(=O)c3ccc(Cl)cc3)C3(CCC(=O)CC3)NC2=O)c1 | 68.2% | 42.9% | 10.8% | 9.23%
6 | Cc1cc(C)c(C2=C(OC(=O)CC(C)(C)C)C3(CCCC3)OC2=O)c(C)c1 [SPIROMESIFEN] | 62.5% | 80.2% | 14.3% | 42.1%
7 | COc1ccc(CC(=O)OC2=C(c3cc(C)ccc3C)C(=O)NC23CCC(=O)CC3)cc1 | 92.1% | 80.5% | 87.3% | 24.4%
8 | CCOC(=O)OC1=C(c2cc(C)ccc2C)C(=O)N[C@]12CC[C@@H](OC)CC2 [SPIROTETRAMAT] | 100% | 75% | 96.8% | 26.3%
9 | Cc1ccc(C)c(C2=C(OC(=O)Cc3ccc(Cl)cc3)C3(CCC(=O)CC3)NC2=O)c1 | 89.8% | 58% | 47.3% | 17.8%
10 | Cc1ccc(C)c(C2=C(OC(=O)Cc3ccccc3)C3(CCC(=O)CC3)NC2=O)c1 | 95.6% | 66.8% | 62.8% | 38.9%
11 | CCCC(=O)OC1=C(c2cc(C)ccc2C)C(=O)NC12CCC(=O)CC2 | 98.7% | 54.7% | 37.3% | 19.7%
12 | Cc1ccc(CC(=O)OC2=C(c3cc(C)ccc3C)C(=O)NC23CCC(=O)CC3)cc1 | 73.5% | 70.8% | 48.4% | 21.8%
13 | Cc1ccc(C)c(C2=C(OC(=O)Cc3ccc(Cl)cc3Cl)C3(CCC(=O)CC3)NC2=O)c1 | 85.6% | 75.9% | 26.9% | 31.2%
14 | Cc1ccc(C)c(CC(=O)OC2=C(c3cc(C)ccc3C)C(=O)NC23CCC(=O)CC3)c1 | 76.2% | 61.6% | 37.3% | 24.6%
15 | Cc1ccc(C)c(C2=C(OC(=O)Cc3ccc([N+](=O)[O-])cc3)C3(CCC(=O)CC3)NC2=O)c1 | 92.2% | 73.8% | 32.3% | 16.3%
16 | Cc1ccc(C)c(C2=C(OC(=O)Cc3ccc(F)cc3)C3(CCC(=O)CC3)NC2=O)c1 | 93.7% | 49% | 69.3% | 29.9%
17 | Cc1ccc(C)c(C2=C(OC(=O)Cc3cccc(Cl)c3)C3(CCC(=O)CC3)NC2=O)c1 | 44.6% | 24.7% | 13.6% | 3.23%
18 | C/C=C/C(=O)OC1=C(c2cc(C)ccc2C)C(=O)NC12CCC(=O)CC2 | 85.6% | 58.2% | 34.9% | 23.4%
19 | Cc1ccc(C)c(C2=C(OC(=O)Cc3ccc(C(F)(F)F)cc3)C3(CCC(=O)CC3)NC2=O)c1 | 98.6% | 85.3% | 60% | 49%
20 | Cc1ccc(C)c(C2=C(OC(=O)CC(C)(C)C)C3(CCC(=O)CC3)NC2=O)c1 | 62.1% | 26.1% | 21.6% | 8.76%
21 | CCC(C)(C)C(=O)OC1=C(c2ccc(Cl)cc2Cl)C(=O)OC12CCCCC2 [SPIRODICLOFEN] | 60.3% | 70.6% | 19.4% | 36.7%
22 | Cc1cc(C)c(CC(=O)OC2=C(c3cc(C)ccc3C)C(=O)NC23CCC(=O)CC3)c(C)c1 | 69.2% | 39.4% | 25.2% | 12.1%
23 | Cc1ccc(C)c(C2=C(OC(=O)Cc3ccc(Br)cc3)C3(CCC(=O)CC3)NC2=O)c1 | 47.8% | 32.5% | 9.78% | 5.25%
24 | Cc1ccc(C)c(C2=C(OC(=O)Cc3ccc(Cl)c(Cl)c3)C3(CCC(=O)CC3)NC2=O)c1 | 97.3% | 71.7% | 49.3% | 28.9%
